The text below walks through data of ChEMBL document CHEMBL3414571, “The discovery of macrocyclic XIAP antagonists from a DNA-programmed chemistry library, and their optimization to give lead compounds with in vivo antitumor activity” (J Med Chem, 2015).

Structures are written as SMILES. Calls of active or inactive are those of the source. The rule behind the calls is not given here.

Usually IC50 stands for the concentration that inhibits the measured activity by half. By half-life is commonly meant how long it takes for the measured level to halve. A lower half-life goes with rapid decline. For orientation: MRT means a mean duration of stay, worked out from the concentration-time curve.

For data set [1], the system named is Mus musculus. The data set can be described thus: Toxicity in human MDA-MB-231 cells xenografted athymic (nu+/nu+) Balb/C mouse assessed as weight loss at 5 to 50 mg/kg, ip dosed every 3 days for total of 5 administrations. It is filed as organism-based. Also noted: dose 5-50 mg/kg, route intraperitoneal. As to conditions: in vivo, 72 h. In a few lines: (§1)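 Nude mice carrying subcutaneous MDA-MB-231 tumors staged to 100−150 mm3 were dosed intraperitoneally q3d × 5. Morbidity and body weight loss were monitored throughout the dosing regimen.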
(In general: Xenograft models place foreign cells or tissue in a host animal.)

The nature of data set [2]: Antitumor activity against human A875 cells xenografted in athymic (nu+/nu+) Balb/C mouse assessed as tumor growth inhibition at 50 mg/kg, ip dosed every 3 days for total of 5 administrations. It is filed as functional. To be noted: 72 h, route intraperitoneal, read-out: TGI. Put shortly:
(§2)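 Tumor fragments or cells were implanted subcutaneously in athymic nude mice. Once tumors were staged to 100−150 mm3, mice were dosed intraperitoneally every 3 days for 5 doses (q3d × 5).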

The subject of the next data set is A875. Nature of the data set: Antitumor activity against human A875 cells xenografted in athymic (nu+/nu+) Balb/C mouse assessed as tumor growth inhibition at 50 mg/kg, ip dosed every 3 days for total of 5 administrations and measured on day 12 after last dose. It is filed as functional, organism-based. Also noted: dose 50 mg/kg. In a few lines: as §2
Data set [3] in a line: Inhibition of XIAP BIR2 (124 to 240 residues) C202A/C213G mutant (unknown origin) incubated for 60 mins by biotinylated SMAC peptide Alpha-screen assay. Also noted: species or system Homo sapiens. Background: In Alpha technology, singlet oxygen from a donor bead excites a nearby acceptor bead.
The subject of data set [4] is MDA-MB-231. The data set can be described thus: Antiproliferative activity against human MDA-MB-231 cells assessed as inhibition of cell proliferation after 72 hrs by MTS assay. It is filed as functional, cell-based. To be noted: MDA-MB-231, 72 h. (In general: Tetrazolium assays rely on reduction of a dye to a coloured formazan, in cell work by metabolically active cells.)

The nature of data set [5]: Antiproliferative activity against human A875 cells assessed as inhibition of cell proliferation after 72 hrs by MTS assay. It is filed as functional, cell-based. As to conditions: A875, 72 h.
Another data set concerns A549. Nature of the data set: Antiproliferative activity against human A549 cells assessed as inhibition of cell proliferation after 72 hrs by MTS assay. It is filed as functional, cell-based. As to conditions: A549, 72 h.
The nature of data set [6]: Half life in Balb/C mouse at 1 mg/kg, iv administered as single dose by LC-MS/MS method. It is filed as ADME, organism-based. Also noted: dose 1 mg/kg, route intravenous. As to conditions: in vivo. Put shortly: (§3)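 Mice received one intravenous dose, and parent compound levels in blood were monitored over time. Plasma pharmacokinetic parameters were derived from these concentration–time profiles.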

Data set [7] in a line: Mean residence time in Balb/C mouse at 1 mg/kg, iv administered as single dose by LC-MS/MS method. It is filed as ADME, organism-based. Also noted: dose 1 mg/kg, route intravenous. To be noted: in vivo. Put shortly: as §3
Data set [8] in a line: Volume of distribution at steady state in Balb/C mouse at 1 mg/kg, iv administered as single dose by LC-MS/MS method. It is filed as ADME, organism-based. Also noted: dose 1 mg/kg, route intravenous. To be noted: in vivo, read-out: Vdss. In a few lines:
as §3

Data set [9] concerns Mus musculus. The data set can be described thus: AUClast in Balb/C mouse at 1 mg/kg, iv administered as single dose by LC-MS/MS method. It is filed as ADME, organism-based, Plasma. Also noted: time 0 - last, dose 1 mg/kg, route intravenous. As to conditions: in vivo. In a few lines:
as §3

Data set [10] has as its system MDA-MB-231. The data set can be described thus: Antitumor activity against human MDA-MB-231 cells xenografted in athymic (nu+/nu+) Balb/C mouse assessed as tumor growth inhibition at 5 mg/kg, ip dosed every 3 days for total of 5 administrations. Also noted: dose 5 mg/kg. It is filed as functional, organism-based. In a few lines:
as §2

Data set [11] has as its system MDA-MB-231. The data set can be described thus: Antitumor activity against human MDA-MB-231 cells xenografted in athymic (nu+/nu+) Balb/C mouse assessed as tumor growth inhibition at 20 mg/kg, ip dosed every 3 days for total of 5 administrations. It is filed as functional, organism-based. Also noted: dose 20 mg/kg. In a few lines: as §2
In data set [12] the test system is MDA-MB-231. Nature of the data set: Antitumor activity against human MDA-MB-231 cells xenografted in athymic (nu+/nu+) Balb/C mouse assessed as tumor growth inhibition at 50 mg/kg, ip dosed every 3 days for total of 5 administrations. As to conditions: MDA-MB-231, ip, 72 h, route intraperitoneal, read-out: TGI. It is filed as functional. In a few lines:
as §2

For data set [13], the system named is Mus musculus. The data set can be described thus: Toxicity in human MDA-MB-231 cells xenografted athymic (nu+/nu+) Balb/C mouse assessed as mouse morbidity at 5 to 50 mg/kg, ip dosed every 3 days for total of 5 administrations. It is filed as organism-based. Also noted: dose 5-50 mg/kg, route intraperitoneal. As to conditions: in vivo, 72 h. In a few lines: as §1

In the case of `CN[C@@H](C)C(=O)N[C@H](C(=O)N1C[C@@H]2C[C@H]1C(=O)N[C@@H](Cc1ccc3ccccc3c1)C(=O)N[C@H](C(=O)O)Cc1ccc(cc1)OCc1cn(nn1)[C@H]1C[C@@H](C(=O)N[C@@H](Cc3ccc4ccccc4c3)C(=O)N[C@H](C(=O)O)Cc3ccc(cc3)OCc3cn2nn3)N(C(=O)[C@@H](NC(=O)[C@H](C)NC)C(C)(C)C)C1)C(C)(C)C`, the Activity entry with Mus musculus [1] and with Mus musculus [13] was “Non-toxic” each time. Also, the inhibition in vivo at 50 mg/kg amounted to 148% in data set [2] and 78% in the data set with MDA-MB-231 [12]. For the same molecule, in the data set on A875, the TGI result was “Active”. The IC50 in data set [3] is 97 nM; with MDA-MB-231 [4] it was 26 nM; in data set [5], 77 nM; in the data set with A549, > 25000 nM. The molecule also had a half-life in data set [6] of 51 min. For the same molecule, the MRT in data set [7] was found to be 47.4 min. Moreover, the Vd in data set [8] was 0.34 L/kg. Besides, the AUClast in the data set on Mus musculus [9] turned out to be 1550 ng·h/mL. For the same molecule, the TGI result in the data set on MDA-MB-231 [10] and in the data set on MDA-MB-231 [11] was “inactive” throughout.
